Shown are actives, neighbours in structure and some others; about 2.5% of the full set was active somewhere.
SR-BI DiI inh = blocks mouse SR-BI lipid uptake from DiI-HDL; Q61009; ldlA[mSR-BI] CHO cells, DiI-HDL uptake fluorescence, 3 h; inhibition, % at 12.5 µM; hit rate 0.96% among 320,000; AID 488896;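 active = mean replicate inhibition of at least 70% and a set share of replicates each scoring 70 or more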;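 note: 0% = median of neutral control wells and 100% = median of positive control wells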
DYRK1A inh = blocks rat Dyrk1A kinase activity. Q63470. AID 504441. ADP-Glo luminescence, NFATc1 peptide. inhibition, % at 12.5 µM. hit rate 0.43% among 310,000;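 note: plate controls were vehicle with enzyme for no effect and no enzyme for full effect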
SR-BI uptake up = enhances SR-BI lipid uptake from DiI-HDL. AID 504775. hit rate 0.096% among 320,000. CHO ldlA[mSR-BI] cells, DiI-HDL uptake fluorescence, 3 h; 100 = double the neutral-control signal. activation, % at 12.5 µM;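 active = mean replicate activation of at least 60% and every replicate at or above 60%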;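 note: 0% = median plate neutral-control signal and 100% = twice that signal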
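material = CHO ldlA[mSR-BI] cells | medium = Ham's F12 with 0.5% BSA, HEPES 25 mM, pH 7.4 | reagent = fluorescent DiI-HDL, 10 µg/mL final | compound dosing = single-point compound dose | incubation = 3 h, 37 °C | measured by = bottom-read fluorescence, 550/595 nm | measure = HDL uptake via cellular fluorescence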
CDK5 p35 inh = blocks human CDK5/p35 kinase activity; Recombinant CDK5/p35, ADP-Glo luminescence, 60 min; AID 488839; Q00535+Q15078; inhibition, % at 10 µM; hit rate 0.01% among 330,000;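 active = highest replicate inhibition of at least 50% and at least 75% of replicates reaching 50%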;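 note: plate controls were DMSO neutral control for no effect and GW8510 at 10 µM for full effect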
dFosB activator = activators of mouse delta FosB homodimer; hit rate 0.99% among 340,000; activation, % at 25 µM; AID 493131; purified delta FosB, TAMRA-CDK5 oligo fluorescence polarization; percent of positive-control signal above neutral wells; P13346;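 active = mean activation above about 17%, with every replicate also reaching it, limit read from the data, passing the limit was not always enough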
NSD2 HMT inh = blocks human histone methyltransferase NSD2. O96028. NSD2 peptide methylation, AlphaScreen, 120 min. inhibition, % at 12.5 µM. hit rate 0.54% among 310,000. AID 743445
An asterisk follows results filed as active; ? = inconclusive; nt = not tested or not shown. Cut-off read from the data, not from the text of the source, unless noted: active = inhibition above about 50%; inactive = the rest.

SMILES	SR-BI DiI inh	DYRK1A inh	SR-BI uptake up	CDK5 p35 inh	dFosB activator	NSD2 HMT inh
CCCCNC(=S)Nc1ccc2nc(N3CCN(CC)CC3)cc(C)c2c1	7	6	-7	1	-5	17
CCCCCCCCCCCCCCCC[n+]1ccccc1	1	16	-1	3	-148	12
O=C(COC(=O)c1ccc(NS(=O)(=O)c2cccs2)cc1)Nc1nc2c(F)c(F)c(F)cc2s1	22	1	-22	-2	37*	nt
CN(C)CCCNC(=O)/C=C/c1ccc2c(c1)OCO2	-70	17	70*	0	3	5
COc1ccccc1C(=O)Cc1ccccc1	-4	-6	4	-1	-2	-1
CCOc1ccc(NC(=O)/C(C#N)=C\c2ccc(N3CCCC3)c(C)c2)cc1	101*	3	-101	-3	-5	4
CN(C(=O)c1cccc(NC(=O)Cc2ccc(NC(=O)C3CCCN(C(=O)C4CCCC4)C3)cc2)c1)C1CCCCC1 (centres undefined)	83*	-2	-83	3	-21	nt
CCc1cc2c(Nc3ccc(O)cc3)nc(C)nc2s1	4	nt	-4	0	-6	-1
CCCCn1c(N)c(N(CC(C)C)C(=O)C2CCN(S(=O)(=O)c3ccc(C)cc3)CC2)c(=O)[nH]c1=O	-15	2	15	0	56*	1
C=C(C)CSc1nc2sc(C)c(C)c2c(=O)n1C	nt	nt	nt	nt	nt	-3
O=C(N/N=C\c1c(O)ccc2ccccc12)c1cncc(Br)c1	143*	-6	-143	2	5	-1
O=C1C(=O)N(Cc2ccc(-c3ccccc3)cc2)c2ccc(OC(F)(F)F)cc21	nt	nt	nt	nt	nt	-2
COc1ccc(-c2nn(-c3ccccc3)cc2/C=C/C(=O)OCC(=O)Nc2cccc(C#N)c2)cc1	25	5	-25	-4	3	0
c1cc(-c2ccsc2)n2ccnc2c1	nt	nt	nt	nt	nt	-1
CC(=O)NC1=C(NC2CCS(=O)(=O)C2)C(=O)c2ccccc2C1=O (centres undefined)	-16	4	16	-2	1	69*
COc1ccc(NC(=O)c2cc([N+](=O)[O-])ccc2N2CCCCC2)cc1	90*	-5	-90	-1	-4	45
Cc1ccc(O)c(Nc2c3ccccc3nc3ccccc23)c1	15	3	-15	2	35*	1
COc1ccc(NC(=O)Cn2nnc(-c3ccccc3NC(=O)c3ccco3)n2)cc1	27	1	-27	1	26*	-1
CCN(CC)c1ccc2c(-c3ccc(S(=O)(=O)O)cc3S(=O)(=O)[O-])c3ccc(=[N+](CC)CC)cc-3oc2c1	-23	11	23	10	63*	61*
O=C(Nc1cccc(-c2nc3cccnc3s2)c1)C1c2ccccc2Oc2ccccc21	-53	2	53	1	?	nt
O=C(Nc1cccc(-c2cnc3ccccc3n2)c1)c1ccco1	12	15	-12	2	-44	-3
O=C(NCc1ccccc1F)C1CCN(S(=O)(=O)c2ccccc2)CC1	nt	1	nt	0	-7	-3
CCOC(=O)c1ccc(N=C2C(=S)N(c3ccc(C(=O)OCC)cc3)C(=N)N2/N=C/c2ccccc2)cc1	76*	-7	-76	-1	-5	nt
COc1cc(NC(=O)COc2ccc(-n3cnnn3)cc2)cc(OC)c1OC	59	4	-59	1	-1	0
CSc1ccc(C(=O)N2CCC(CCC(=O)NCc3ccc(F)cc3)CC2)cc1	9	-3	-9	0	3	1
SMILES	SR-BI DiI inh	DYRK1A inh	SR-BI uptake up	CDK5 p35 inh	dFosB activator	NSD2 HMT inh
O=C(Cc1cccs1)N1CCN(S(=O)(=O)c2ccc(Br)cc2)CC1	-195	0	195*	-1	1	0
O=C(/C=C/NNC(=O)c1ccccc1O)c1ccccc1	114*	1	-114	0	-7	-1
CCC(=O)Nc1ccc(NC(=S)NC(=O)/C=C/c2ccco2)cc1	89*	nt	-89	-4	-14	2
Oc1[nH]c2ccccc2c1N=Nc1nc(Nc2ccccc2)nc(N2CCOCC2)n1	nt	-4	nt	1	47*	6
Cn1nccc1C(=O)N/N=C/c1c(O)ccc2ccccc12	105*	-1	-105	1	-10	-7
CN1C(=O)CSC1=Nc1ccc(F)cc1	-8	13	8	-2	-8	-1
CCOc1ccc(NC(=O)c2cc(-c3ccc(Cl)cc3)nc3ccccc23)cc1	nt	nt	nt	nt	nt	2
C=CCn1c2ccccc2c(=O)c2cc(C#Cc3cc(OC)cc(OC)c3)ccc21	87*	5	-87	-2	-3	nt
CCCn1c(O)c(N=NC(=O)CNC(=O)c2ccncc2)c2ccccc21	6	2	-6	1	-2	0
CCN(CC)S(=O)(=O)c1cccc(N=NC2=C(O)CCCC2=O)c1	-12	-10	12	0	-19	2
CC(NC(=O)C(=O)NCCc1c[nH]c2ccccc12)c1ccccc1 (centres undefined)	30	-1	-30	0	4	1
CC(C)CC(=NNC(=O)c1ccncc1)c1cc(Cl)ccc1O	127*	nt	-127	1	-3	nt
COc1ccc(NC(=O)NNC(=O)c2ccc3ccccc3c2O)cc1OC	115*	-3	-115	-1	1	1
O=C(COC(=O)c1cc([N+](=O)[O-])ccc1N1CCOCC1)Nc1cc(F)ccc1F	85*	2	-85	0	-1	7
Cc1ccc(-c2cc(-c3ccccc3C)[nH]n2)c(O)c1	32	0	-32	0	-3	-1
CC(O)CN(CC(C)O)c1ccc2c(c1)Cc1cc([N+](=O)[O-])ccc1-2 (centres undefined)	89*	-3	-89	2	-7	1
CCN1CCc2c(sc(NC(=O)Cc3ccccc3)c2C(N)=O)C1	-16	7	16	-1	-8	nt
Cc1ccc(-c2nnc(SCC(=O)Nc3ccc4c(c3)OCCO4)n2-c2ccc(C)cc2)cc1	nt	nt	nt	nt	nt	1
COc1ccc(C2SCCN2S(=O)(=O)c2ccc(NC(C)=O)cc2)cc1 (centres undefined)	-10	-2	10	-1	0	-6
COc1cc(C(=O)N(C)CCOc2ccccc2)ccc1OCC(=O)Nc1cccc(C(F)(F)F)c1	30	-2	-30	1	-16	-1
CCOc1ccc(-c2c(C(=O)N/N=C/c3ccccc3)nnn2-c2nonc2N)cc1	74*	-2	-74	0	1	-2
Cc1ccc(NC(=O)NCc2ccco2)cc1[N+](=O)[O-]	nt	nt	nt	nt	nt	3

High-throughput results: PubChem, Broad Institute
